Results reported in ChEMBL document CHEMBL2029236, “Tubulin binding, protein-bound conformation in solution, and antimitotic cellular profiling of noscapine and its derivatives” (J Med Chem, 2012).
Activity calls are given as the source filed them. The calls are words filed in the database; no cut-off is given here.

Legend:
SNU-398 [1] = assay: Cell cycle arrest in human SNU398 cells assessed as accumulation at G1 phase at 100 nM after 24 hrs by FACS analysis (reference value: 55.8%); type: functional
[2] = Antiproliferative activity against human Hep3B after 72 hrs by CellTiter Glo assay; type: functional, Hep 3B2
In short: (§1)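 Cell viability assay in hepatocellular carcinoma cell lines; IC50 values derived from concentration–response data and reported in nM.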

SNU-398 [3] = assay: Cell cycle arrest in human SNU398 cells assessed as accumulation at sub-G1 phase at 100 nM after 24 hrs by FACS analysis (reference value: 1.2%); type: functional
[4] = Antiproliferative activity against human JHH7 after 72 hrs by CellTiter Glo assay; type: functional; in short: as §1
SNU-398 [5] = assay: Cell cycle arrest in human SNU398 cells assessed as accumulation at G2 phase at 100 nM after 24 hrs by FACS analysis (reference value: 38.2%); type: functional
SNU-449 = assay: Antiproliferative activity against human SNU449 after 72 hrs by CellTiter Glo assay; type: functional, cell-based; settings: SNU-449, 72 h; in short: as §1
Huh-7 = assay: Antiproliferative activity against human HuH7 after 72 hrs by CellTiter Glo assay; type: functional, cell-based; settings: Huh-7, 72 h; in short: as §1
Bel-7402 = assay: Antiproliferative activity against human Bel7402 after 72 hrs by CellTiter Glo assay; type: functional, cell-based; settings: Bel-7402, 72 h; in short: as §1
[6] = Antiproliferative activity against human PLC/PRF/5 after 72 hrs by CellTiter Glo assay; type: functional; settings: PLC-PRF-5, 72 h; in short: as §1
SNU-423 = assay: Antiproliferative activity against human SNU423 after 72 hrs by CellTiter Glo assay; type: functional, cell-based; settings: SNU-423, 72 h; in short: as §1
[7] = Antiproliferative activity against human JHH2 after 72 hrs by CellTiter Glo assay; type: functional; in short: as §1
[8] = Cell cycle arrest in human PLC/PRF/5 cells assessed as accumulation at G2 phase at 100 nM after 24 hrs by FACS analysis (reference value: 26.1%); type: functional, cell-based
[9] = Antiproliferative activity against human PLC/PRF/5 cells; type: functional, cell-based; in short: as §1
SNU-398 [10] = assay: Antiproliferative activity against human SNU398 cells; type: functional, cell-based; in short: as §1
HepG2 = assay: Antiproliferative activity against human HepG2 after 72 hrs by CellTiter Glo assay; type: functional, cell-based; settings: HepG2, 72 h; in short: as §1
[11] = Antiproliferative activity against human JHH4 after 72 hrs by CellTiter Glo assay; type: functional; in short: as §1
SMMC-7721 = assay: Antiproliferative activity against human SMMC7721 after 72 hrs by CellTiter Glo assay; type: functional, cell-based; settings: SMMC-7721, 72 h; in short: as §1
[12] = Cell cycle arrest in human PLC/PRF/5 cells assessed as accumulation at sub-G1 phase at 100 nM after 24 hrs by FACS analysis (reference value: 1.4%); type: functional, cell-based
SNU-398 [13] = assay: Antiproliferative activity against human SNU398 after 72 hrs by CellTiter Glo assay; type: functional, cell-based; settings: SNU-398, 72 h; in short: as §1
[14] = Antiproliferative activity against human SNU182 after 72 hrs by CellTiter Glo assay; type: functional, cell-based; settings: SNU-182, 72 h; in short: as §1
[15] = Cell cycle arrest in human PLC/PRF/5 cells assessed as accumulation at G1 phase at 100 nM after 24 hrs by FACS analysis (reference value: 66.8%); type: functional, cell-based
SNU-475 = assay: Antiproliferative activity against human SNU475 after 72 hrs by CellTiter Glo assay; type: functional, cell-based; settings: SNU-475, 72 h; in short: as §1
SNU-387 = assay: Antiproliferative activity against human SNU387 after 72 hrs by CellTiter Glo assay; type: functional, cell-based; settings: SNU-387, 72 h; in short: as §1
[16] = Antiproliferative activity against human MHCC97H after 72 hrs by CellTiter Glo assay; type: functional; in short: as §1
Bos taurus [17] = organism: Bos taurus; assay: Binding affinity to calf brain tubulin assessed as increase in fluorescence at 10 uM by fluorometry relative to control
In short: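 Fluorescence emission spectra of 10 μM ligand with and without 10 μM tubulin in 10 mM sodium phosphate, 0.1 mM GTP, pH 7.0, 25 °C. Emission intensity (425 nm maximum) and anisotropy were compared between bound and unbound ligand.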

SNU-398 [18] = assay: Cell cycle arrest in human SNU398 cells assessed as accumulation at sub-G1 phase at 2 uM after 24 hrs by FACS analysis (reference value: 1.2%); type: functional
SNU-398 [19] = assay: Cell cycle arrest in human SNU398 cells assessed as accumulation at G2 phase at 2 uM after 24 hrs by FACS analysis (reference value: 38.2%); type: functional
[20] = Cell cycle arrest in human PLC/PRF/5 cells assessed as accumulation at sub-G1 phase at 2 uM after 24 hrs by FACS analysis (reference value: 1.4%); type: functional, cell-based
SNU-398 [21] = assay: Cell cycle arrest in human SNU398 cells assessed as accumulation at G1 phase at 2 uM after 24 hrs by FACS analysis (reference value: 55.8%); type: functional
Bos taurus [22] = organism: Bos taurus; assay: Binding affinity to calf brain tubulin alpha/beta heterodimer assessed as increase in proton signal at […] by STD NMR analysis
In short: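 STD NMR with freshly prepared tubulin α/β heterodimer. Ligand:protein molar ratio 30:1 ([…], […]). Read-out: enhancement of ligand proton signals in STD spectra versus an off-resonance reference spectrum acquired without protein irradiation.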

[23] = Cell cycle arrest in human PLC/PRF/5 cells assessed as accumulation at G2 phase at 2 uM after 24 hrs by FACS analysis (reference value: 26.1%); type: functional, cell-based
[24] = Cell cycle arrest in human PLC/PRF/5 cells assessed as accumulation at G1 phase at 2 uM after 24 hrs by FACS analysis (reference value: 66.8%); type: functional, cell-based
[25] = Cell cycle arrest in human PLC/PRF/5 cells assessed as accumulation at G1 phase after 24 hrs by FACS analysis (reference value: 66.8%); type: functional, cell-based
[26] = Cell cycle arrest in human PLC/PRF/5 cells assessed as accumulation at G2 phase after 24 hrs by FACS analysis (reference value: 26.1%); type: functional, cell-based
SNU-398 [27] = assay: Cell cycle arrest in human SNU398 cells assessed as accumulation at sub-G1 phase after 24 hrs by FACS analysis (reference value: 1.2%); type: functional
SNU-398 [28] = assay: Cell cycle arrest in human SNU398 cells assessed as accumulation at G1 phase after 24 hrs by FACS analysis (reference value: 55.8%); type: functional
[29] = Cell cycle arrest in human PLC/PRF/5 cells assessed as accumulation at sub-G1 phase after 24 hrs by FACS analysis (reference value: 1.4%); type: functional, cell-based
SNU-398 [30] = assay: Cell cycle arrest in human SNU398 cells assessed as accumulation at G2 phase after 24 hrs by FACS analysis (reference value: 38.2%); type: functional

| Structure (SMILES) | IC50 [2] | IC50 [4] | IC50 (SNU-449) | IC50 (Huh-7) | IC50 (Bel-7402) | IC50 [6] | IC50 (SNU-423) | IC50 [7] | IC50 [9] | IC50 (SNU-398 [10]) | IC50 (HepG2) | IC50 [11] | IC50 (SMMC-7721) | IC50 (SNU-398 [13]) | IC50 [14] | IC50 (SNU-475) | IC50 (SNU-387) | IC50 [16] | further results |
| --- | --- | --- | --- | --- | --- | --- | --- | --- | --- | --- | --- | --- | --- | --- | --- | --- | --- | --- | --- |
| C/C(=C\c1csc(C)n1)[C@@H]1C[C@@H]2O[C@]2(C)CCC[C@H](C)[C@H](O)[C@@H](C)C(=O)C(C)(C)[C@@H](O)CC(=O)O1 [PATUPILONE] | > 100 nM | 14.8 nM | 19.9 nM | 4.5 nM | 0.9 nM | 12.7 nM | 10.3 nM | 61.3 nM | 3.8 nM | 5 nM | 44.7 nM | 1.8 nM | 2.3 nM | 2.9 nM | 22.3 nM | 11.6 nM | 20 nM | 6.7 nM | Activity (SNU-398 [1]): 13.7%; Activity (SNU-398 [3]): 11.8%; Activity (SNU-398 [5]): 70.1%; Activity [8]: 56.3%; Activity [12]: 5.1%; Activity [15]: 5.4% |
| COc1ccc2c(c1OC)C(=O)O[C@@H]2[C@H]1c2c(cc3c(c2OC)OCO3)CCN1C [NOSCAPINE] | > 1000 nM | > 1000 nM | > 1000 nM | > 1000 nM | > 1000 nM | > 1000 nM | > 1000 nM | > 1000 nM | > 2000 nM | > 2000 nM | > 1000 nM | > 1000 nM | > 1000 nM | > 1000 nM | > 1000 nM | > 1000 nM | > 1000 nM | > 1000 nM | Activity (Bos taurus [17]): inactive; Activity (SNU-398 [18]): 1%; Activity (SNU-398 [19]): 30.3%; Activity [20]: 1.5%; Activity (SNU-398 [21]): 66%; inhibition (Bos taurus [22]): Active; Activity [23]: 27.1%; Activity [24]: 65.5% |
| CC(=O)O[C@@]12CO[C@@H]1C[C@H](O)[C@@]1(C)C(=O)[C@H](O)C3=C(C)[C@@H](OC(=O)[C@H](O)[C@@H](NC(=O)OC(C)(C)C)c4ccccc4)C[C@@](O)([C@@H](OC(=O)c4ccccc4)[C@H]21)C3(C)C.O.O.O [DOCETAXEL] | 38.2 nM | – | > 100 nM | 12.1 nM | 1.9 nM | 16.7 nM | 10.8 nM | > 100 nM | 12 nM | 16.6 nM | > 100 nM | 14.1 nM | 2 nM | 17.6 nM | 39.2 nM | 20.5 nM | 4.3 nM | 22.4 nM | Activity [25]: 11.2%; Activity [26]: 64.4%; Activity (SNU-398 [27]): 9.3%; Activity (SNU-398 [28]): 12.7%; Activity [29]: 16.8%; Activity (SNU-398 [30]): 72.2% |
